# Experimental data taken from ChEMBL document CHEMBL1125495, “Inhibitors of human renin with C-termini derived from amides and esters of alpha-mercaptoalkanoic acids” (J Med Chem, 1992).
# pIC50: −log10 of the molar value.
# Columns and labels:
# Rhesus monkey [1] = test: In vivo effect on mean arterial pressure(peak deltaMAP) in sodium deficient rhesus monkeys after iv administration (dose 0.99 mg/kg).; format: functional, Cercopithecidae, Artery
# Summary of the method: (§1)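 Conscious male and female rhesus monkeys (N = 2) with chronic arterial access ports for direct MAP and heart-rate monitoring, and venous catheters for dosing. Animals were kept on a low-sodium diet, given furosemide the evening before, and fasted 18 h before and during the study. Compound was given iv in 0.05% acetic acid/5% dextrose/H2O, 20 min after a vehicle control dose. Peak changes were averaged, and the hypotensive half-life was read from time plots.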
# Rhesus monkey [2] = test: In vivo effect on heart rate(peak deltaHR) in sodium deficient rhesus monkeys after iv administration (dose 0.99 mg/kg).; format: functional, Cercopithecidae; summary of the method: as §1
# Rhesus monkey [3] = test: Half life of hypotensive effect in sodium deficient rhesus monkeys after iv administration (dose 0.99 mg/kg).; format: functional, organism-based; set-up: dose 0.99 mg/kg; conditions: Cercopithecidae; summary of the method: as §1
# Renin (Homo sapiens) [4] = target: T1, Renin (Homo sapiens) (UniProt P00797); conditions: Cercopithecidae; at 0.99 mg/kg
# T1 sequence (whole entry): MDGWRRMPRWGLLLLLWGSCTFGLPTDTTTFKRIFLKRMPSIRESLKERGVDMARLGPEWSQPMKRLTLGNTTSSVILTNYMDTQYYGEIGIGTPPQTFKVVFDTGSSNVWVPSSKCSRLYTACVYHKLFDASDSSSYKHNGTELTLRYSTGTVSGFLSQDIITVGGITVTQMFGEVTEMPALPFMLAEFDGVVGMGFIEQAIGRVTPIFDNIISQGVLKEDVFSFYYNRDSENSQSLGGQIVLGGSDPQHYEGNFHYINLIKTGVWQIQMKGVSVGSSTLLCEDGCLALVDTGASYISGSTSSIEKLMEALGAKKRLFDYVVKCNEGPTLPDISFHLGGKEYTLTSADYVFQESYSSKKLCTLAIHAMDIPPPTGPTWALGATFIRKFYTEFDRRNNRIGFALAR
# Renin = target: T2, Renin (Homo sapiens, UniProt P00797); test: Inhibition of human plasma renin; format: cell-free
# T2 sequence (P00797 whole entry): T1 sequence (whole entry)
# Rhesus monkey [5] = test: Half life of hypotensive effect in sodium deficient rhesus monkeys after iv administration (dose 0.31 mg/kg).; format: functional, organism-based; set-up: dose 0.31 mg/kg; conditions: Cercopithecidae; summary of the method: as §1
# Rhesus monkey [6] = test: In vivo effect on heart rate(peak deltaHR) in sodium deficient rhesus monkeys after iv administration (dose 0.31 mg/kg).; format: functional, Cercopithecidae; summary of the method: as §1
# Renin (Homo sapiens) [7] = target: T1, Renin (Homo sapiens); conditions: Cercopithecidae; Plasma; at 0.63 mg/kg
# Rhesus monkey [8] = test: In vivo effect on mean arterial pressure(peak deltaMAP) in sodium deficient rhesus monkeys after iv administration (dose 0.31 mg/kg).; format: functional, Cercopithecidae, Artery; summary of the method: as §1
# Rhesus monkey [9] = test: In vivo effect on mean arterial pressure(peak deltaMAP) in sodium deficient rhesus monkeys after iv administration (dose 0.063 mg/kg).; format: functional, Cercopithecidae, Artery; summary of the method: as §1
# Renin (Homo sapiens) [10] = target: T1, Renin (Homo sapiens); test: In vivo inhibition of plasma renin activity in sodium deficient rhesus monkeys after iv administration (dose 0.063 mg/kg, determined at peak deltaMAP).; format: functional, organism-based; set-up: dose 0.063 mg/kg; conditions: Cercopithecidae, target entry is the homologue from another species, at 0.063 mg/kg
# Summary of the method: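 Sodium-deficient rhesus monkeys (N = 2) were kept on a low-sodium diet, given furosemide the evening before, and fasted 18 h. Compound was given iv through a venous catheter in 0.05% acetic acid/5% dextrose/H2O, 20 min after vehicle. Blood was drawn periodically via an arterial access port for plasma renin activity. Percent inhibition was taken at peak ΔMAP.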
# Rhesus monkey [11] = test: Half life of hypotensive effect in sodium deficient rhesus monkeys after iv administration (dose 0.063 mg/kg).; format: functional, organism-based; set-up: dose 0.063 mg/kg; conditions: Cercopithecidae; summary of the method: as §1
# Rhesus monkey [12] = test: In vivo effect on heart rate(peak deltaHR) in sodium deficient rhesus monkeys after iv administration (dose 0.063 mg/kg).; format: functional, Cercopithecidae; summary of the method: as §1
# Rhesus monkey [13] = test: In vivo effect on heart rate(peak deltaHR) in sodium deficient rhesus monkeys after iv administration (dose 0.34 mg/kg).; format: functional, Cercopithecidae
# Rhesus monkey [14] = test: Half life of hypotensive effect in sodium deficient rhesus monkeys after iv administration (dose 0.34 mg/kg).; format: functional, organism-based; set-up: dose 0.34 mg/kg; conditions: Cercopithecidae
# Rhesus monkey [15] = test: In vivo effect on mean arterial pressure(peak deltaMAP) in sodium deficient rhesus monkeys after iv administration (dose 0.34 mg/kg).; format: functional, Cercopithecidae, Artery
# Renin (Homo sapiens) [16] = target: T1, Renin (Homo sapiens); test: In vivo inhibition of plasma renin activity in sodium deficient rhesus monkeys after iv administration (dose 0.34 mg/kg, determined at peak deltaMAP).; format: functional, organism-based; set-up: dose 0.34 mg/kg; conditions: Cercopithecidae, target entry is the homologue from another species, at 0.34 mg/kg
smiles,measurement,setting,value
CC(C)(C)OC(=O)N[C@@H](Cc1ccccc1)C(=O)N[C@@H](Cc1c[nH]cn1)C(=O)N[C@@H](CC1CCCCC1)[C@@H](O)CSCC(=O)NCc1ccncc1,Peak deltaMAP,Rhesus monkey [1],-16 mmHg
same,Peak deltaHR,Rhesus monkey [2],-26 beats min-1
same,T1/2,Rhesus monkey [3],< 10 min
same,inhibition,Renin (Homo sapiens) [4],88%
CC(C)CC(C(=O)NCCN1CCOCC1)[S+]([O-])C[C@H](O)[C@H](CC1CCCCC1)NC(=O)[C@H](Cc1cnc[nH]1)NC(=O)[C@H](Cc1ccccc1)NC(=O)OC(C)(C)C (some centres not stated),pIC50,Renin,7.06
CC(C)CC(C(=O)NCCN1CCOCC1)S(=O)(=O)C[C@H](O)[C@H](CC1CCCCC1)NC(=O)[C@H](Cc1c[nH]cn1)NC(=O)[C@H](Cc1ccccc1)NC(=O)OC(C)(C)C (some centres not stated),pIC50,Renin,7.11
CC(C)(C)OC(=O)N[C@@H](Cc1ccccc1)C(=O)N[C@@H](Cc1cnc[nH]1)C(=O)N[C@@H](CC1CCCCC1)[C@@H](O)CSCC(=O)NCCN1CCOCC1,pIC50,Renin,7.40
CN1CCN(C(=O)CSC[C@H](O)[C@H](CC2CCCCC2)NC(=O)[C@H](Cc2c[nH]cn2)NC(=O)[C@H](Cc2ccccc2)NC(=O)OC(C)(C)C)CC1,T1/2,Rhesus monkey [5],< 10 min
same,Peak deltaHR,Rhesus monkey [6],4 beats min-1
same,inhibition,Renin (Homo sapiens) [7],86%
same,Peak deltaMAP,Rhesus monkey [8],-25 mmHg
CC(C)CC(SC[C@H](O)[C@H](CC1CCCCC1)NC(=O)[C@H](Cc1cnc[nH]1)NC(=O)[C@H](Cc1ccccc1)NC(=O)OC(C)(C)C)C(=O)NCCN1CCOCC1 (some centres not stated),pIC50,Renin,7.14
CC(C)(C)S(=O)(=O)[C@@H](Cc1ccccc1)C(=O)N[C@@H](Cc1c[nH]cn1)C(=O)N[C@@H](CC1CCCCC1)[C@@H](O)CS(=O)(=O)CC(=O)NCCN1CCOCC1,Peak deltaMAP,Rhesus monkey [9],-20.5 mmHg
same,inhibition,Renin (Homo sapiens) [10],94%
same,T1/2,Rhesus monkey [11],< 10 min
same,pIC50,Renin,8.14
same,Peak deltaHR,Rhesus monkey [12],-13 beats min-1
CC(C)(C)OC(=O)N[C@@H](Cc1ccccc1)C(=O)N[C@@H](Cc1c[nH]cn1)C(=O)N[C@@H](CC1CCCCC1)[C@@H](O)CSc1nnnn1CCc1ccncc1,Peak deltaHR,Rhesus monkey [13],1 beats min-1
same,T1/2,Rhesus monkey [14],< 10 min
same,Peak deltaMAP,Rhesus monkey [15],-22 mmHg
same,inhibition,Renin (Homo sapiens) [16],95%
CC(C)(C)OC(=O)N[C@@H](Cc1ccccc1)C(=O)N[C@@H](Cc1c[nH]cn1)C(=O)N[C@@H](CC1CCCCC1)[C@@H](O)CS(=O)(=O)CC(=O)NC1C[N+]2([O-])CCC1CC2 (some centres not stated),pIC50,Renin,8.38
